High-throughput results as filed in PubChem.
A selection: hits, their analogues and other compounds. The true share with any hit is near 1.3%.
CAL PDZ FP-1: CAL PDZ peptide-binding inhibitors, primary screen, biochemical, fluorescence polarization, Cer-tagged CAL PDZ, HTS. purified CAL PDZ, TMR-peptide fluorescence polarization, 1 h. inhibition, % at 20 µM. actives 0.02% (n = 330,000);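 active = highest replicate inhibition of at least 40%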;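 note: plate controls were DMSO neutral control wells for no effect and unlabeled competitor peptide control wells for full effect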
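Material: tagged CAL PDZ domain; buffer or medium: 25 mM sodium phosphate pH 7.4, 150 mM NaCl, TCEP, IgG, Thesit; compound dosing: single point, 20 µM; schedule: 1 h incubation at room temperature before polarization reading; measured by: FP readout, S and P plane fluorescence; read-out basis: percent inhibition from loss of millipolarization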
CAL PDZ FP-2: untagged CAL PDZ binding inhibitors, primary screen, biochemical, fluorescence polarization, HTS | actives 0.92% (n = 300,000) | Golgi-associated PDZ and coiled-coil motif-containing protein (Homo sapiens), Q9HD26 | inhibition, % at 24.9 µM | purified CAL PDZ, TMR-peptide fluorescence polarization, 1 h;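 active = mean inhibition of at least 30% with at least half of replicates also reaching 30%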;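 note: 0% = DMSO neutral control and 100% = excess unlabeled competitor peptide PRC23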
RTF Ca sens inh: cardiac RTF calcium sensitivity inhibitors, primary screen, biochemical, IANBD-TnC fluorescence, EC70 calcium. actives 0.12% (n = 340,000). inhibition, % at 7.15 µM. IANBD-labeled cardiac RTF, Ca2+ fluorescence;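 active = inhibition above the mean inhibition of all tested compounds plus 3 SD, cut at about 17% in these data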;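 note: assay run at fixed EC70 calcium of 1.6 mM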
C-LANA FP: inhibitors of KSHV C-LANA binding to DNA, primary screen, biochemical, fluorescence polarization, FAM-LBS DNA, MBP-C-LANA, single point; inhibition, % at 9 µM; AID 504423, 2011; Kaposi's sarcoma herpesvirus LANA C-terminal domain (residues 932-1162) DNA binding; actives 0.078% (n = 340,000);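 active = highest replicate inhibition at or above 60% at 9 µM, even if other replicates fall short; inactive = all replicates below 60% inhibition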;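 note: 0% = neutral control wells and 100% = 4 µM acridine orange control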
cardiac RTF act: cardiac RTF calcium sensitivity activators, primary screen, biochemical, IANBD-TnC fluorescence, EC20 calcium; activation, % at 7.2 µM; AID 493008, 2010; actives 0.24% (n = 340,000); Troponin I, cardiac muscle (Homo sapiens) + Troponin T, cardiac muscle (Homo sapiens) + …; IANBD-labeled TnC RTF fluorescence at EC20 calcium; 0% EC20 calcium, 100% full calcium;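 active = activation above the mean over all tested compounds plus 3 SD, cut at about 30% in these data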;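 note: rise in fluorescence read as greater calcium sensitivity of cardiac thin filaments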
Keap1-Nrf2 PPI: Keap1-Nrf2 protein-protein interaction inhibitors, primary screen, biochemical, fluorescence polarization, single point | Keap1 Kelch-Nrf2 peptide fluorescence polarization, 1536-well | inhibition, % at 9.4 µM | actives 0.15% (n = 340,000); in the data active = inhibition above about 12%;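 note: human Keap1 Kelch domain with fluorescein labeled Nrf2 9mer peptide probe; 0% = neutral control wells and 100% = peptide positive control; higher means more block of Keap1 binding to Nrf2 peptide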
Target sequence (Q14145 whole entry, looked up, the tested form may be a part): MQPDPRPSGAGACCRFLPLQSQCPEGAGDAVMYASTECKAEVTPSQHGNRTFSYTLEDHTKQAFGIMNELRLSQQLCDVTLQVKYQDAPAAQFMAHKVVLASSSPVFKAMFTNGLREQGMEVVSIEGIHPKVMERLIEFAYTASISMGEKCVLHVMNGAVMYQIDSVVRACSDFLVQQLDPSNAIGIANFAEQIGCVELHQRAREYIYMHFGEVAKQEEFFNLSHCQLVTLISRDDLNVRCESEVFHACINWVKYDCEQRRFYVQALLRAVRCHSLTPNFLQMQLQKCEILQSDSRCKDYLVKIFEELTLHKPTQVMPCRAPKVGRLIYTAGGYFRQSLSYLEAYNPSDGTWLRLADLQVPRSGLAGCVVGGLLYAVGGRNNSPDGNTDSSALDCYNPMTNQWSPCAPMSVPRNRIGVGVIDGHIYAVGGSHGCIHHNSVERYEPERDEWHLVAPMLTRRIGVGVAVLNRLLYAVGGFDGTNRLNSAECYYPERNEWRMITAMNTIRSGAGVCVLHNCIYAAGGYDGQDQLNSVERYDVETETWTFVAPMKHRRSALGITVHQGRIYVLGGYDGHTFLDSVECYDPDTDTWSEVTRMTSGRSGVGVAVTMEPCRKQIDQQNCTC
Active calls of the source: *; i = inactive; ? = inconclusive; nt = no result shown.

SMILES	CAL PDZ FP-1	CAL PDZ FP-2	RTF Ca sens inh	C-LANA FP	cardiac RTF act	Keap1-Nrf2 PPI
O=C(Nc1ccccc1)OC1CCC2CC1CCC2OC(=O)Nc1ccccc1 (centres undefined)	-1	32*	-2	0	22	2
CCCC(=O)Nc1cc(OC)c(NC(=S)Nc2ccc(CC)cc2)cc1OC	2	-1	3	0	5	5
O=C(c1cccc(S(=O)(=O)NCc2ccccc2)c1)N1CCN(c2ccccc2)CC1	-1	2	-2	-2	-4	2
Cc1cc(NC(=O)C(C)SCC(=O)Nc2cc(C(F)(F)F)ccc2N2CCOCC2)no1 (centres undefined)	0	nt	-4	0	-7	3
O=C(CCc1ccccc1)Nc1nncs1	nt	-4	0	-1	-2	-3
Cn1c(=O)c([N+](=O)[O-])c(NCC2CCCO2)c2ccccc21 (centres undefined)	-1	73*	-12	1	7	0
CCOC(=O)c1cccc(NC(=O)c2cccnc2)c1	0	4	2	0	5	2
Nc1cccc2c(O)cc(S(=O)(=O)O)cc12	-2	-2	15	117*	-12	?
CCN(CC(=O)NCc1cccs1)C(=O)/C=C/c1ccc(Cl)c(Cl)c1	-1	-1	1	0	-4	-3
O=C(NC(=S)Nc1ccc(S(=O)(=O)Nc2nccs2)cc1)c1ccc(F)cc1	-2	54*	-7	1	-6	-5
CC1CCCCN1S(=O)(=O)c1ccc2c(c1)C(C)(C)C(=O)N2C (centres undefined)	0	nt	-6	1	1	3
CCOc1ccc(NC(=O)NNC(=O)c2cccnc2)cc1	1	16	-2	0	0	-1
COc1ccc2sc(-c3ccccc3OC)c(C#CC(C)(C)O)c2c1	0	-7	-9	70*	3	-1
O=C(Nc1ccc(Cl)c(S(=O)(=O)N2CCCC2)c1)c1nn(CCO)c(=O)c2ccccc12	-3	39*	0	-1	-10	-1
CC(=O)OCC12COC3c4ccccc4OC(C)(CC1C)C3C2C (centres undefined)	0	51*	-6	-1	1	-2
CC12CCC(=O)N1C(C(=O)N1CCN(c3cccc(Cl)c3)CC1)CS2 (centres undefined)	0	80*	-10	-3	-5	2
Cc1ccc2nc(NC(=O)COC(=O)c3ccncc3)sc2c1	33	62*	-3	-2	-6	-2
COc1ccc(N=C2SCC(c3ccc([N+](=O)[O-])cc3)=NN2CCO)cc1	0	-2	-20	0	18	2
Cc1nc2c3cc(Cl)ccc3n(CCN3CCOCC3)c2s1	0	47*	-4	-2	-1	2
CC/C(=C(/CC)c1ccc(O)cc1)c1ccc(O)cc1	0	nt	18*	1	-4	nt
CC(=O)Oc1cccc2c1C(=O)C1CC=CC(OC(C)=O)C1C2=O (centres undefined)	-2	-2	-5	-4	9	-1
Cc1ccc(COc2ccc3c(c2)OCO3)cc1	-1	40*	5	-1	2	-2
CCCCN(CCCC)CCNC(=O)c1cn(CC)c2ccc(S(=O)(=O)N3CCCC3)cc2c1=O	-2	-2	0	1	-1	-6
CN(Cc1ccc(Cl)s1)C(=O)CNC(=O)CNC(=O)c1ccc(Cl)cc1Cl	-4	-5	-7	2	0	-6
CCN(CC)C(=O)c1[nH]cnc1C(=O)Nc1ccon1	-1	7	3	0	-7	5
SMILES	CAL PDZ FP-1	CAL PDZ FP-2	RTF Ca sens inh	C-LANA FP	cardiac RTF act	Keap1-Nrf2 PPI
CCCOc1cc(N(CC)CC)ccc1/C=C(/C#N)c1nc2ccc(C)cc2[nH]1	-2	-6	-189	0	61*	-6
O=c1c2cc3c(cc2[nH]c(=S)n1CCN1CCOCC1)OCO3	nt	45*	-3	0	-3	6
O=C(COC(=O)c1ccc(OC(F)F)cc1)NC(=O)NC1CCCC1	0	-3	-7	1	8	3
O=C(c1ccccc1)c1ccccc1NC(=O)C1CCCN1Cc1ccccc1 (centres undefined)	-1	46*	-2	3	10	-6
O=C1NC(=S)S/C1=C\c1ccc(SCc2ccco2)o1	-1	-2	50*	99*	-30	21*
CC(NC(=O)CN1CCC(C(N)=O)CC1)c1ccccc1 (centres undefined)	-4	0	-3	1	48*	-8
COc1ccc(-c2cn3ccccc3n2)cc1[N+](=O)[O-]	-1	-2	-4	1	0	-3
CCOc1cc(/C=N/NC(N)=S)cc(Br)c1OCc1ccccc1C	-1	0	3	2	-5	6
Cc1nc(C)c(-c2ccc(SCc3ccc([N+](=O)[O-])cc3)nn2)s1	0	6	-1	1	-6	2
CC(C)CCOc1cccc(OCC(=O)Nc2ccncc2)c1	-2	-4	-8	-1	-3	1
O=C(NCc1nnc(SCC(=O)N2CCCC2)o1)c1cccc(C(F)(F)F)c1	-1	-10	-1	1	-2	1
O=S(=O)(O)c1cc(O)c2cc(Nc3ccccc3)ccc2c1	0	nt	16	93*	-13	0
CCOc1cc2[nH]c(=O)n(CCC(=O)NCCc3ccc(OC)c(OC)c3)c(=O)c2cc1OCC	-1	62*	6	0	7	0
COCCCNC(=O)Cc1ccc(S(=O)(=O)N2CCOCC2)s1	-1	43*	-11	1	-3	-6
COc1ccc(N2CCN(CC(=O)NCc3ccc(Cl)cc3)CC2)cc1	0	-3	-5	0	3	3
CCCc1ccc(C(=O)/C=C/N(C)C)cc1	-4	53*	-2	2	2	4
